An excerpt weighted towards active compounds, which were near 1.3% of everything screened.
CHT PAM: CHT positive allosteric modulators, primary screen, cell-based, membrane potential dye, choline EC20; CHT-expressing cells; hits give high values; LV-AA mutant CHT in HEK293 cells; B-score at 10 µM; High affinity choline transporter 1 (Homo sapiens), Q9GZV3; AID 488977, 2010; 0.49% of 310,000 active;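 active = initial fluorescence not abnormally high and integrated response B-score, plate-corrected, over 3 SD above library mean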
CHT block: inhibitors of human choline transporter CHT; High affinity choline transporter 1 (Homo sapiens), Q9GZV3; CHT-expressing cells, membrane potential dye, choline response; hits give low values; 0.86% of 310,000 active; B-score at 10 µM;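 active = B-score over 3 SD under the library average, and starting fluorescence ratio not unusually high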;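 note: choline stimulus applied at its EC90 after an EC20 pre-addition; B-score computed on integrated fluorescence ratio after choline addition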
procasp7 counter: procaspase-7 activators, primary screen, counter-screen for procaspase-3 activator project, biochemical, absorbance, HTS, human. Caspase-7 (Homo sapiens), P55210. recombinant procaspase-7, Ac-DEVD-pNA absorbance 405 nm; D23A/D198A/D206A triple mutant, cannot self-cleave; scale: DMSO 0, 5 µM enzyme 100. activation, % at 8.5 µM. 0.093% of 330,000 active;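 active = percent activation above the screen-wide mean plus 3 SD, cut at about 25% in these data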
Target sequence (P55210 whole entry D23A/D198A/D206A): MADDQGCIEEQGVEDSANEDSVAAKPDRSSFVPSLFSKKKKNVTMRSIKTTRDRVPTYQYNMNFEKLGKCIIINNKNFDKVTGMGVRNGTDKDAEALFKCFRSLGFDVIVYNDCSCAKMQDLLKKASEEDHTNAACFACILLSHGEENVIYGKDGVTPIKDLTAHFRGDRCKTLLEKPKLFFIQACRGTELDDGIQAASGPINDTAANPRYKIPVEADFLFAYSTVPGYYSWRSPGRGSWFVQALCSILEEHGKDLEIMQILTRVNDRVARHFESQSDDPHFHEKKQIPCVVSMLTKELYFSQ
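System: Uncleavable procaspase-7 mutant enzyme; Amount: 2 µM procaspase-7 mutant as dispensed; Schedule: 1 h compound preincubation, 2 h substrate cleavage, 25 °C; Measured by: 405 nm absorbance of p-nitroaniline; Evaluation: percent activation from buffer-corrected 0–120 min absorbance change; Control set: low DMSO alone, high DMSO plus 5 µM PC-7.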
proCasp3 act: activators of human procaspase-3 D3A mutant, primary screen, biochemical, absorbance, PC-3 D3A mutant, single concentration | recombinant procaspase-3 D3A, Ac-DEVD-pNA absorbance 405 nm | Caspase-3 (Homo sapiens), P42574 | AID 463141, 2010 | 0.11% of 330,000 active | activation, % at 8.5 µM;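 active = activation above the mean of all tested compounds plus 3 SD, cut at about 21% in these data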;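 note: 0% = DMSO alone and 100% = DMSO wells spiked with extra 5 µM PC-3 D3A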
Target sequence (P42574 whole entry D9A/D28A/D175A): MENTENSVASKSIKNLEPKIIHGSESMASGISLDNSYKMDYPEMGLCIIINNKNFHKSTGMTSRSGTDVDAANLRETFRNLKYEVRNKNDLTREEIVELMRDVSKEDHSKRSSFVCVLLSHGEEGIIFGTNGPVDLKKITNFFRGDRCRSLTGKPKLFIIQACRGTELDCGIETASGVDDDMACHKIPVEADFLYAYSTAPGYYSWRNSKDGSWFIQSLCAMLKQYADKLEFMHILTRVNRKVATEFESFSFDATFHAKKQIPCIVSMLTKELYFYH
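Assay system – Procaspase-3 D3A mutant · Benchmarks – DMSO low control, extra-enzyme high control · Technique – 405 nm absorbance of p-nitroaniline, reads at 0 and 120 min · Doses – 8.5 µM nominal · Measure – % activation between DMSO and enzyme-spiked controls · Also added – Ac-DEVD-pNA chromogenic peptide substrate · Schedule – 1 h compound preincubation, 2 h substrate hydrolysis at 25 °C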
PC3 D3A act: procaspase-3 activators, counter-screen for dual procaspase-3/7 activator project, biochemical, absorbance, PC-3 D3A mutant, human. recombinant PC-3 D3A, Ac-DEVD-pNA absorbance 405 nm; aspartates 9, 28, 175 changed to alanine; 100% = enzyme control. shares compounds with procasp7 counter. 290 tested, under 10 active. activation, % at 8.5 µM;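 active = mean percent activation across triplicates above a set limit taken from the earlier primary procaspase-3 screen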;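 note: 0% = DMSO wells and 100% = DMSO wells with 5 µM added PC-3 D3A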
PC7 dual conf: activation of procaspase-7 enzyme – biochemical, absorbance, human, dual procaspase-3/-7 activator project, confirmation | shares compounds with procasp7 counter | recombinant procaspase-7, Ac-DEVD-pNA absorbance 405 nm; D23A/D198A/D206A mutant that cannot self-cleave | activation, % at 8.5 µM | 290 tested, under 10 active;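 active = mean activation above a set limit carried over from the earlier primary screen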;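 note: 0% = DMSO only and 100% = DMSO with added 5 µM PC-7 enzyme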
Starred values were filed as active, the others as inactive.

Screening O=C(NC(NC1CCS(=O)(=O)C1)C(=O)c1ccccc1)c1ccc(Cl)cc1 (stereo not given) returned CHT PAM inactive, CHT block inactive, procasp7 counter 47*, proCasp3 act 6, PC3 D3A act 2 and PC7 dual conf 3.
For O=C(NCCCN1CCOCC1)c1ccc(/C=C2\Oc3ccccc3N(Cc3ccccc3F)C2=O)cc1 the results were CHT PAM inactive, CHT block inactive, procasp7 counter 50*, proCasp3 act 22*, PC3 D3A act -29 and PC7 dual conf -36.
Screening COCC(=O)Nc1cccc(Br)c1 returned CHT PAM inactive, CHT block inactive, procasp7 counter 26*, proCasp3 act 5, PC3 D3A act 3 and PC7 dual conf -3.
Screening Cc1ccc(C(=O)N/N=C/C2=Cc3ccccc3OC2C)cc1 (stereo not given) returned CHT PAM inactive, CHT block inactive, procasp7 counter 34*, proCasp3 act -1, PC3 D3A act 0 and PC7 dual conf 1.
For CCCCCN(C(=O)CCC(=O)OCC(=O)Nc1cccc(SC)c1)c1c(N)n(CCCC)c(=O)[nH]c1=O the results were CHT PAM inactive, CHT block inactive, procasp7 counter 9 and proCasp3 act 2.
Screening CC(C)[C@H](NC(=O)c1cccc(CN(Cc2ccccc2)C(=O)/C=C/c2ccccc2)c1)C(=O)O returned CHT PAM inactive, CHT block inactive, procasp7 counter -4 and proCasp3 act 4.
For O=C(CSCc1ccc(Cl)cc1)N/N=C/c1ccc(OCC(=O)Nc2ccccc2)cc1 the results were CHT PAM inactive, CHT block inactive, procasp7 counter 28*, proCasp3 act 2, PC3 D3A act 0 and PC7 dual conf 1.
Screening Fc1ccc(C2CC(c3ccco3)=NN2c2ccccc2)cc1 (stereo not given) returned CHT PAM inactive, CHT block inactive, procasp7 counter 36*, proCasp3 act 32*, PC3 D3A act -29 and PC7 dual conf -36.
Screening O=C1[C@H]2C(c3ccccc3)=NN(c3ccccc3)[C@H]2C(=O)N1c1ccccc1 returned CHT PAM inactive, CHT block inactive, procasp7 counter 40*, proCasp3 act 32*, PC3 D3A act -31 and PC7 dual conf -36.
CCc1cc2c(CN3CCN(C)CC3)cc(=O)oc2cc1O was read as CHT PAM inactive, CHT block inactive, procasp7 counter 19 and proCasp3 act 16.
`COc1ccc(C(=O)N/N=C/c2ccc(N(C)c3ccccc3)cc2)cc1` gave CHT PAM inactive, CHT block inactive, procasp7 counter 44*, proCasp3 act 41*, PC3 D3A act -28 and PC7 dual conf -37.
Screening CSc1ccccc1NC(=O)c1cc2c(=O)n3ccccc3nc2s1 returned CHT PAM inactive, CHT block inactive, procasp7 counter 39*, proCasp3 act -6, PC3 D3A act -29 and PC7 dual conf -35.
`Cc1ccc(Oc2nc3c(C)cccn3c(=O)c2/C=C(\C#N)C(N)=O)cc1` gave CHT PAM inactive, CHT block inactive, procasp7 counter 46*, proCasp3 act 22*, PC3 D3A act -9 and PC7 dual conf -12.
`O=C(NCc1nnc(SCC(=O)N2CCN(c3ccccc3)CC2)o1)c1c(F)cccc1Cl` gave CHT PAM inactive, CHT block inactive, procasp7 counter 6 and proCasp3 act -1.
`CC(C)n1nc(C(=O)Nc2ccc3c(c2)OCO3)c2ccccc2c1=O` gave procasp7 counter -1 and proCasp3 act 3.
Screening CS(=O)(=O)N1N=C(c2ccco2)CC1c1ccco1 (stereo not given) returned CHT PAM inactive, CHT block inactive, procasp7 counter 36*, proCasp3 act -15, PC3 D3A act -8 and PC7 dual conf -14.
For COc1cc2c(cc1OC)C1(C)N(CC2)C(C(C)=O)=NN1c1ccc(Cl)cc1 (stereo not given) the results were CHT PAM inactive, CHT block inactive, procasp7 counter 37*, proCasp3 act 28*, PC3 D3A act -28 and PC7 dual conf -36.
Screening O=C(c1ccco1)c1cc2c(ccc3ccccc32)oc1=O returned CHT PAM inactive, CHT block inactive, procasp7 counter 26*, proCasp3 act 9, PC3 D3A act -7 and PC7 dual conf -8.
`O=C(N/N=C/c1c[nH]c2ccccc12)c1cc(-c2ccc3ccccc3c2)n[nH]1` gave CHT PAM inactive, CHT block inactive, procasp7 counter 31*, proCasp3 act 9, PC3 D3A act 3 and PC7 dual conf -1.
Screening Cc1nonc1NC(=O)CSc1cn[nH]n1 returned CHT PAM inactive, CHT block inactive, procasp7 counter 2 and proCasp3 act 3.
`O=C(O)CC(C(=O)NCc1ccccc1)C1CCCO1` (stereo not given) gave CHT PAM inactive, CHT block inactive, procasp7 counter 27*, proCasp3 act -6, PC3 D3A act 2 and PC7 dual conf 1.
COc1ccc(NC(=O)COc2cccc(-n3cnnn3)c2)cc1Cl was read as CHT PAM inactive, CHT block inactive, procasp7 counter 0 and proCasp3 act 6.
For O=c1c(-c2nc3ccccc3s2)cccn1Cc1ccccc1 the results were CHT PAM inactive, CHT block inactive, procasp7 counter 56*, proCasp3 act 6, PC3 D3A act -29 and PC7 dual conf -35.
For O=C(c1cc2cc(Br)ccc2o1)N1CCN(c2ccccc2)CC1 the results were CHT PAM inactive, CHT block inactive, procasp7 counter 10 and proCasp3 act 4.
For Cc1ccc2c(c1)C(O)(CC(=O)c1ccc(C)s1)C(=O)N2 (stereo not given) the results were CHT PAM inactive, CHT block inactive, procasp7 counter -1 and proCasp3 act 0.
Screening COCCS(=O)(=O)N(Cc1ccccc1)[C@H](C(=O)OC)C(C)C returned procasp7 counter 7 and proCasp3 act 1.

From PubChem
